Test results published in ChEMBL document CHEMBL3739344, “A novel class of negative allosteric modulators of NMDA receptor function” (Bioorg Med Chem Lett, 2015).
pIC50: −log10 of the molar value. ≈ marks a conversion by molar mass, not a printed value. Calls of active or inactive are those of the source. No cut-off for these calls is given here.

How the values were obtained:
[1] = biological target: T1, Ionotropic glutamate receptor NMDA 1/2D (Rattus norvegicus) (UniProt P35439+Q62645); assay: Negative allosteric modulation of rat GluN1a/GluN2D receptor expressed in Xenopus laevis oocytes assessed as suppression of 100 uM glutamate and 30 uM glycine induced-current at saturating compound level by voltage clamp recording method; format: cell-based
In short: (§1)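 Rat GluN1-1a cRNA co-injected with GluN2A, 2B, 2C or 2D cRNA into Xenopus oocytes; expression 1–3 days at 16–19 °C. Two-electrode voltage clamp. Currents evoked by 100 µM glutamate plus 30 µM glycine, alone and then with rising inhibitor concentrations. […] 4–17 oocytes from ≥2 frogs.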

[2] = biological target: Glutamate NMDA receptor; Grin1/Grin2b (Rattus norvegicus, UniProt P35439+Q00960); assay: Negative allosteric modulation of rat GluN1a/GluN2B receptor expressed in Xenopus laevis oocytes assessed as suppression of 100 uM glutamate and 30 uM glycine induced-current by voltage clamp recording method; format: cell-based; in short: as §1
[3] = biological target: T2, Glutamate NMDA receptor; Grin1/Grin2c (Rattus norvegicus) (UniProt P35439+Q00961); assay: Negative allosteric modulation of rat GluN1a/GluN2C receptor expressed in Xenopus laevis oocytes assessed as suppression of 100 uM glutamate and 30 uM glycine induced-current at saturating compound level by voltage clamp recording method; format: cell-based; in short: as §1
[4] = biological target: Glutamate NMDA receptor; Grin1/Grin2c (Rattus norvegicus, UniProt P35439+Q00961); assay: Negative allosteric modulation of rat GluN1a/GluN2C receptor expressed in Xenopus laevis oocytes assessed as suppression of 100 uM glutamate and 30 uM glycine induced-current by voltage clamp recording method; format: cell-based; in short: as §1
[5] = biological target: Glutamate NMDA receptor; Grin1/Grin2a (Rattus norvegicus, UniProt P35439+Q00959); assay: Negative allosteric modulation of rat GluN1a/GluN2A receptor expressed in Xenopus laevis oocytes assessed as suppression of 100 uM glutamate and 30 uM glycine glycine induced-current by voltage clamp recording method; format: cell-based; in short: as §1
[6] = biological target: T3, Glutamate NMDA receptor; Grin1/Grin2b (Rattus norvegicus) (UniProt P35439+Q00960); assay: Negative allosteric modulation of rat GluN1a/GluN2B receptor expressed in Xenopus laevis oocytes assessed as suppression of 100 uM glutamate and 30 uM glycine induced-current at saturating compound level by voltage clamp recording method; format: cell-based; in short: as §1
[7] = biological target: T4, Glutamate NMDA receptor; Grin1/Grin2a (Rattus norvegicus) (UniProt P35439+Q00959); assay: Negative allosteric modulation of rat GluN1a/GluN2A receptor expressed in Xenopus laevis oocytes assessed as suppression of 100 uM glutamate and 30 uM glycine induced-current at saturating compound level by voltage clamp recording method; format: cell-based; in short: as §1
[8] = biological target: Ionotropic glutamate receptor NMDA 1/2D (Rattus norvegicus, UniProt P35439+Q62645); assay: Negative allosteric modulation of rat GluN1a/GluN2D receptor expressed in Xenopus laevis oocytes assessed as suppression of 100 uM glutamate and 30 uM glycine induced-current by voltage clamp recording method; format: cell-based; in short: as §1
[9] = biological target: T3, Glutamate NMDA receptor; Grin1/Grin2b (Rattus norvegicus); assay: Negative allosteric modulation of rat GluN1a/GluN2B receptor expressed in Xenopus laevis oocytes assessed as suppression of 100 uM glutamate and 30 uM glycine induced-current at 30 uM by voltage clamp recording method; format: cell-based
[10] = biological target: T4, Glutamate NMDA receptor; Grin1/Grin2a (Rattus norvegicus); assay: Negative allosteric modulation of rat GluN1a/GluN2A receptor expressed in Xenopus laevis oocytes assessed as suppression of 100 uM glutamate and 30 uM glycine induced-current at 30 uM by voltage clamp recording method; format: cell-based
[11] = Solubility of compound in TEVC electrophysiological solution at 3.25 to 100 uM by nephelometric method; format: physicochemical
In short: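 Nephelometry measuring forward light scattering of each compound at 3.25–100 µM in TEVC recording solution. Maximum solubility taken as the intersection point of a linear segmental regression. Mean of n = 2 in quadruplicate.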

Primary neuron = assay: Neuroprotective activity in rat primary hippocampal neurons assessed as 100 uM NMDA and 30 uM glycine induced LDH release in media at 10 uM after 20 to 24 hrs by spectrophotometric analysis; format: functional, cell-based
In short: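 Rat hippocampal neurons were cultured 7–10 days in vitro at 37 °C. They were challenged for 1 h in Mg2+-free medium with 100 µM NMDA plus 30 µM glycine, then returned to normal medium. LDH in the supernatant was read spectrophotometrically 20–24 h later and expressed relative to vehicle-treated cells. Triplicates from 6 independent experiments.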

[12] = biological target: T1, Ionotropic glutamate receptor NMDA 1/2D (Rattus norvegicus); assay: Negative allosteric modulation of rat GluN1a/GluN2D receptor expressed in Xenopus laevis oocytes assessed as suppression of 100 uM glutamate and 30 uM glycine at 30 uM glycine induced-current by voltage clamp recording method; format: cell-based
[13] = biological target: T2, Glutamate NMDA receptor; Grin1/Grin2c (Rattus norvegicus); assay: Negative allosteric modulation of rat GluN1a/GluN2C receptor expressed in Xenopus laevis oocytes assessed as suppression of 100 uM glutamate and 30 uM glycine at 30 uM glycine induced-current by voltage clamp recording method; format: cell-based
Rattus norvegicus = organism: Rattus norvegicus; assay: Selectivity ratio of IC50 for rat GluN1a/GluN2A receptor expressed in Xenopus laevis oocytes to IC50 for rat GluN1a/GluN2D receptor expressed in Xenopus laevis oocytes; format: cell-based

For `CCc1c(C)sc(NC(=O)CC2SC(=N)NC2=O)c1C(=O)OC` (racemic), the inhibition [1] was 82%, the pIC50 [2] was 4.36 and the inhibition [3] was 85%. The pIC50 [4] was 5.17, the pIC50 [5] was 4.57 and the inhibition [6] was 77%. For the same compound, the inhibition [7] was 79% and the pIC50 [8] was 5.04.

In the case of `CCOC(=O)c1c(NC(=O)CC2SC(=N)NC2=O)sc(C)c1C` (racemic), the inhibition [1] was 81%, the inhibition [9] was < 25% and the inhibition [3] was 77%. The pIC50 [4] was 5.09, the pIC50 [5] was 4.52 and the inhibition [7] was 80%. It also gave a pIC50 [8] of 4.89.

Work on `CCOC(=O)c1cc(CC)sc1NC(=O)CC1SC(=N)NC1=O` (racemic) yielded an inhibition [1] of 94%, a pIC50 [2] of 5.01 and an inhibition [3] of 97%. It also gave a pIC50 [4] of 5.43, a pIC50 [5] of 5.21 and an inhibition [6] of 96%. For the same compound, the inhibition [7] was 96% and the pIC50 [8] was 5.59.

In the case of `COC(=O)c1ccsc1NC(=O)CC1SC(=N)NC1=O` (racemic), the inhibition [1] was 99%, the inhibition [9] was < 25% and the inhibition [3] was 100%. The pIC50 [4] was 4.39, the inhibition [10] was < 25% and the pIC50 [8] was 4.36.

`CCOC(=O)c1c(NC(=O)CC2SC(=N)NC2=O)sc2c1CCC(CC)C2` (racemic) showed an inhibition [1] of 73%, a solubility kinetic [11] of 73 µM (≈ 29.9 µg/mL) and a pIC50 [2] of 5.66. For the same compound, the inhibition [3] was 80%, the pIC50 [4] was 6.05 and the pIC50 [5] was 5.47. For the same compound, the inhibition [6] was 59%, the inhibition [7] was 58% and the pIC50 [8] was 5.82.

With `C[C@]12N[C@H](Cc3ccccc31)c1ccccc12` the Activity (Primary neuron) was “Active”.

Compound `CCOC(=O)c1c(NC(=O)CC2SC(=N)NC2=O)sc2c1CCC(F)(F)C2` (racemic) has an inhibition [1] of 65%, a solubility kinetic [11] of 35 µM (≈ 14.6 µg/mL) and a pIC50 [2] of 5.10. For the same compound, the inhibition [3] was 75%, the pIC50 [4] was 5.85 and the pIC50 [5] was 5.28. For the same compound, the inhibition [6] was 74%, the inhibition [7] was 84% and the pIC50 [8] was 5.82.

`COC(=O)c1c(NC(=O)CC2SC(N)=NC2=O)sc2c1CCCC2` (racemic) showed an inhibition [1] of 86%, a solubility kinetic [11] of 57 µM (≈ 20.9 µg/mL) and a pIC50 [2] of 5.38. It also gave an inhibition [3] of 88%, a pIC50 [4] of 6.00 and a pIC50 [5] of 5.47. For the same compound, the inhibition [6] was 86%, the inhibition [7] was 81% and the pIC50 [8] was 5.96.

For `CCOC(=O)c1c(NC(=O)CC2NC(=O)NC2=O)sc2c1CCCC2` (racemic), the inhibition [9] was < 25%, the inhibition [12] was < 25% and the inhibition [10] was < 25%. The inhibition [13] was < 25%.

With `COC(=O)c1c(NC(=O)CC2SC(=N)NC2=O)sc(C)c1C` (racemic) the inhibition [1] was 94%, the pIC50 [2] was 4.55 and the inhibition [3] was 88%. It also gave a pIC50 [4] of 5.01, a pIC50 [5] of 4.65 and an inhibition [6] of 63%. For the same compound, the inhibition [7] was 88% and the pIC50 [8] was 4.98.

For `CCOC(=O)c1c(NC(=O)CC2SC(=O)NC2=O)sc2c1CCCC2` (racemic), the inhibition [9] was < 25%, the inhibition [12] was < 25% and the inhibition [10] was < 25%. For the same compound, the inhibition [13] was < 25%.

In the case of `CCOC(=O)c1c(NC(=O)CC2SC(=N)NC2=O)sc2c1CCSC2` (racemic), the inhibition [1] was 84%, the pIC50 [2] was 4.91 and the Ratio IC50 (Rattus norvegicus) was 7. The inhibition [3] was 88%, the pIC50 [4] was 6.10 and the pIC50 [5] was 5.21. The inhibition [6] was 78%, the inhibition [7] was 82% and the pIC50 [8] was 6.10.

With `CCOC(=O)c1c(NC(=O)CC2SC(=N)NC2=O)sc2c1CCOC2` (racemic) the inhibition [1] was 41%, the pIC50 [2] was 5.25 and the inhibition [3] was 59%. The pIC50 [4] was 5.54, the pIC50 [5] was 5.52 and the inhibition [6] was 69%. It also gave an inhibition [7] of 74% and a pIC50 [8] of 5.68.

For `CCOC(=O)c1c(NC(=O)CC2S/C(=N\C)N(C)C2=O)sc2c1CCCC2` (racemic), the inhibition [9] was < 25%, the inhibition [12] was < 25% and the inhibition [10] was < 25%. For the same compound, the inhibition [13] was < 25%.

Work on `COC(=O)c1c(NC(=O)CC2SC(N)=NC2=O)sc2c1CCC(C)C2` (racemic) yielded an inhibition [1] of 94%, a solubility kinetic [11] of 20 µM (≈ 7.63 µg/mL) and a pIC50 [2] of 6.22. It also gave an inhibition [3] of 95%, a pIC50 [4] of 6.52 and a pIC50 [5] of 6.15. For the same compound, the inhibition [6] was 74%, the inhibition [7] was 80% and the pIC50 [8] was 6.52.

With `CCOC(=O)c1c(NC(=O)CC2SC(=N)NC2=O)sc2c1CCCC2` (racemic) the inhibition [1] was 41%, the solubility kinetic [11] was 54 µM (≈ 20.6 µg/mL) and the pIC50 [2] was 5.38. For the same compound, the inhibition [3] was 53%, the pIC50 [4] was 5.92 and the pIC50 [5] was 5.64. The inhibition [6] was 35%, the inhibition [7] was 61% and the pIC50 [8] was 6.22.

`CCOC(=O)c1cc(C)sc1NC(=O)CC1SC(=N)NC1=O` (racemic) showed an inhibition [1] of 99%, a pIC50 [2] of 4.35 and an inhibition [3] of 98%. For the same compound, the pIC50 [4] was 4.95, the pIC50 [5] was 4.37 and the inhibition [6] was 91%. For the same compound, the inhibition [7] was 93% and the pIC50 [8] was 4.91.

For `N#Cc1c(NC(=O)CC2SC(=N)NC2=O)sc2c1CCCC2` (racemic), the inhibition [1] was 63%, the solubility kinetic [11] was 36 µM (≈ 12 µg/mL) and the inhibition [3] was 59%. The pIC50 [4] was 5.54 and the pIC50 [8] was 5.37.

With `COC(=O)c1c(NC(=O)CC2SC(N)=NC2=O)sc2c1CCC(C(C)(C)C)C2` (racemic) the inhibition [9] was < 25%, the inhibition [12] was < 25% and the inhibition [10] was < 25%. For the same compound, the inhibition [13] was < 25%.

For `N=C1NC(=O)C(CC(=O)Nc2sc3c(c2C(=O)O)CCCC3)S1` (racemic), the inhibition [9] was < 25%, the inhibition [12] was < 25% and the inhibition [10] was < 25%. The inhibition [13] was < 25%.

`CCOC(=O)c1c(NC(=O)CC2SC(=N)NC2=O)sc2c1CCC(C)(C)C2` (racemic) gave an inhibition [1] of 90%, a solubility kinetic [11] of 37 µM (≈ 15.2 µg/mL) and a pIC50 [2] of 5.04. For the same compound, the inhibition [3] was 89%, the pIC50 [4] was 5.03 and the pIC50 [5] was 4.79. The inhibition [6] was 44%, the inhibition [7] was 72% and the pIC50 [8] was 5.06.

With `CCOC(=O)c1c(NC(=O)CC2SC(=O)NC2=O)sc2c1CCC2` (racemic) the inhibition [9] was < 25%, the inhibition [12] was < 25% and the inhibition [10] was < 25%. The inhibition [13] was < 25%.

For `CCc1cc(C(=O)OC)c(NC(=O)CC2SC(N)=NC2=O)s1` (racemic), the inhibition [1] was 98%, the pIC50 [2] was 5.03 and the inhibition [3] was 97%. For the same compound, the pIC50 [4] was 5.60, the pIC50 [5] was 5.32 and the inhibition [6] was 97%. For the same compound, the inhibition [7] was 98% and the pIC50 [8] was 5.59.
